From ChEMBL document CHEMBL4346742, “The parmodulin NRD-21 is an allosteric inhibitor of PAR1 Gq signaling with improved anti-inflammatory activity and stability” (Bioorg Med Chem, 2019)
Activity calls are given as the source filed them. No cut-off for these calls is given here.

Target: T1, Proteinase-activated receptor 1 (Homo sapiens) (UniProt P25116)
T1 sequence (whole entry): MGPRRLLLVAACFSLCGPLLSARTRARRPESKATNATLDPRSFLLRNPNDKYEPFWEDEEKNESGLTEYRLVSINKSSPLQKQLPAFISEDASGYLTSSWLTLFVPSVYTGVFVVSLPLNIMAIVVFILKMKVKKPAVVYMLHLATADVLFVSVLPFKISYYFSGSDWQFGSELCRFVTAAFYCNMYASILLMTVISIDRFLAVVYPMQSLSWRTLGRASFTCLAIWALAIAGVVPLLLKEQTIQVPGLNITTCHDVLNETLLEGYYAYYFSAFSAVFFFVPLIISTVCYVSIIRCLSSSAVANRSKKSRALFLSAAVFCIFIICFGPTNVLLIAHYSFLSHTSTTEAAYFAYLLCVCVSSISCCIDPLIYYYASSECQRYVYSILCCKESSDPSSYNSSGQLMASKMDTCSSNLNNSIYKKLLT
Assay: Negative allosteric modulation of PAR1 in human EAhy926 cells assessed as reduction in TFLLRN-NH2-induced intracellular calcium mobilization at 10 uM incubated for 15 mins followed by TFLLRN-NH2 addition by Fluo-4-AM dye based fluorescence assay relative to control
Type: functional, cell-based
Details: not given
In short: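 Adherent EA.hy926 endothelial cells in 96-well format, intracellular Ca2+ mobilization triggered by PAR1 agonist TFLLRN-NH2 at 5 µM; single-point % inhibition at 10 µM (n = 4 wells, SEM); 7-point concentration-response curves, 3 wells per concentration, pIC50 from 4-variable non-linear regression; average IC50 ± SEM over independent assays.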

Row | inhibition | Compound
1 | 38% | COCC(=O)Nc1cccc(NC(=O)c2ccccc2Br)c1
2 | 42% | O=C(Nc1cccc(NC(=O)C2CCCO2)c1)c1ccccc1Br (stereo not drawn)
3 | 27% | CCC(C)C(=O)Nc1cccc(NC(=O)c2ccccc2Br)c1 (stereo not drawn)
4 | 42% | COC(=O)Nc1cccc(NC(=O)c2ccccc2Br)c1
5 | 63% | O=C(Nc1cccc(NC(=O)[C@H]2CCCN2)c1)c1ccccc1Br
6 | 54% | CCC(=O)Nc1cccc(NC(=O)c2ccccc2Br)c1
7 | 65% | O=C(Nc1cccc(NC(=O)C2CCCC2)c1)c1ccccc1Br
8 | 65% | CC(C)(C)OC(=O)N1CCC[C@@H]1C(=O)Nc1cccc(NC(=O)c2ccccc2Br)c1
9 | 48% | CC(C)[C@H](O)C(=O)Nc1cccc(NC(=O)c2ccccc2Br)c1
10 | 37% | O=C(O)CC(=O)Nc1cccc(NC(=O)c2ccccc2Br)c1

The next lines start with the compound.

Row | Compound | inhibition
11 | CCCCOc1cccc(NC(=O)c2ccccc2Br)c1 | 57%
12 | CCCCNc1cccc(NC(=O)c2ccccc2Br)c1 | 85%
13 | COC(=O)CC(=O)Nc1cccc(NC(=O)c2ccccc2Br)c1 | 11%
14 | O=C(Nc1cccc(NC(=O)c2ccccc2Br)c1)c1ccccc1 | 58%
15 | CCOC(=O)Nc1cccc(NC(=O)c2ccccc2Br)c1 | 60%
16 | COCCNc1cccc(NC(=O)c2ccccc2Br)c1 | 43%
17 | CCCN(CCC)c1cccc(NC(=O)c2ccccc2Br)c1 | 13%
18 | COCCC(=O)Nc1cccc(NC(=O)c2ccccc2Br)c1 | 39%

Target: Proteinase-activated receptor 2 (Homo sapiens) (UniProt P55085)
Assay: Negative allosteric modulation of PAR2 in human EAhy926 cells assessed as reduction in SLIGKV-NH2-induced intracellular calcium mobilization at 0.316 to 10 uM incubated for 15 mins followed by TFLLRN-NH2 addition by Fluo-4-AM dye based fluorescence assay relative to control
Type: functional, cell-based
Details: not given

Sequence of Proteinase-activated receptor 2 (Homo sapiens) (P55085 whole entry): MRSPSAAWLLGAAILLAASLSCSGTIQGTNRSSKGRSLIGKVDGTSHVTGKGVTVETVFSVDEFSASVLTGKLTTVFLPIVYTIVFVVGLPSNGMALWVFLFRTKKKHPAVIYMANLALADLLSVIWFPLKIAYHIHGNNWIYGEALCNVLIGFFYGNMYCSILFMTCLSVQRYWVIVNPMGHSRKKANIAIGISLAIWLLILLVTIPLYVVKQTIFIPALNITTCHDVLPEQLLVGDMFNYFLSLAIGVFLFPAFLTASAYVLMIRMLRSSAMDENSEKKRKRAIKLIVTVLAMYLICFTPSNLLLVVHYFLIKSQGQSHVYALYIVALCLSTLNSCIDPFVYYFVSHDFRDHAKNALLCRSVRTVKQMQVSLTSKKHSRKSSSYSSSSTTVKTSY

Row | inhibition | Compound
19 | inactive | CCCCNc1cccc(NC(=O)c2ccccc2Br)c1
20 | inactive | CCOC(=O)N[C@@H]1CC[C@@H]2[C@@H](C1)C[C@H]1C(=O)O[C@H](C)[C@H]1[C@H]2/C=C/c1ccc(-c2cccc(F)c2)cn1

Target: T1, Proteinase-activated receptor 1 (Homo sapiens)
Assay: Reversible inhibition of PAR1 in human EAhy926 cells assessed as reduction in TFLLRN-NH2-induced intracellular calcium mobilization at 10 uM incubated for 15 mins and washed in buffer followed by TFLLRN-NH2 addition by Fluo-4-AM dye based fluorescence assay relative to control
Type: functional, cell-based
Details: not given

Row | inhibition | Compound
21 | Active | CCCCNc1cccc(NC(=O)c2ccccc2Br)c1
22 | inactive | CCOC(=O)N[C@@H]1CC[C@@H]2[C@@H](C1)C[C@H]1C(=O)O[C@H](C)[C@H]1[C@H]2/C=C/c1ccc(-c2cccc(F)c2)cn1

Target: T1, Proteinase-activated receptor 1 (Homo sapiens)
Details: 0.316 uM

Row | inhibition | Compound
23 | > 75% | CCOC(=O)N[C@@H]1CC[C@@H]2[C@@H](C1)C[C@H]1C(=O)O[C@H](C)[C@H]1[C@H]2/C=C/c1ccc(-c2cccc(F)c2)cn1
